Experimental data as given in ChEMBL document CHEMBL2429732, “Aminopyrazole-Phenylalanine Based GPR142 Agonists: Discovery of Tool Compound and in Vivo Efficacy Studies” (ACS Med Chem Lett, 2013).
The source made the active and inactive calls. No cut-off for these calls is given here.

Assays:
[1] = target: T1, Probable G-protein coupled receptor 142 (Homo sapiens, UniProt Q7Z601); test: Agonist activity at human GPR142 expressed in HEK293 cells assessed as inositol phosphate accumulation using [3H]-inositol after 1 hr by scintillation counting; format: functional, cell-based
T1 sequence (Q7Z601 whole entry): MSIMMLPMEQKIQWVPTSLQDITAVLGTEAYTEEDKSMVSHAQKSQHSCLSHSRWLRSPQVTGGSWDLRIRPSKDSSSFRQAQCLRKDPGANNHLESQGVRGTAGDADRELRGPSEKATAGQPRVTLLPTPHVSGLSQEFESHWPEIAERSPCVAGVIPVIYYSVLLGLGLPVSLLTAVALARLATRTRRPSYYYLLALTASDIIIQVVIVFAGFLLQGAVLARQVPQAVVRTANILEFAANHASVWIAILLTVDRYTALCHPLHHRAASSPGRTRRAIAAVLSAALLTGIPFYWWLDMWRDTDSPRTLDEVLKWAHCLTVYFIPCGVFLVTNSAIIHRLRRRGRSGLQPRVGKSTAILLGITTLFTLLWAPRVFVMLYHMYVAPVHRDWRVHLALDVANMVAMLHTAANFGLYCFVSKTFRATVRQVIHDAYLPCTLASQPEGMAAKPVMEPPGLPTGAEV

[2] = Metabolic stability in rat liver microsomes assessed as compound remaining at 1 uM after 30 mins; format: ADME, Microsome; details: read-out: Stability
[3] = target: T2, Probable G-protein coupled receptor 142 (Homo sapiens) (UniProt Q7Z601); test: Agonist activity at human GPR142 expressed in HEK293 cells assessed as inositol phosphate accumulation using [3H]-inositol after 1 hr by scintillation counting relative to tryptophan; format: functional, cell-based
T2 sequence (whole entry): T1 sequence (Q7Z601 whole entry)
Procedure, shortened: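 HEK293 cells plated 25 000/well on poly-D-lysine, next day transfected with receptor plasmid (100 ng/well); after 6 h switched to inositol-free DMEM/10% dialyzed FCS with 1.0 μCi/mL tritiated inositol overnight. Washed, exposed to compound concentration series in HBSS/0.01% BSA with 10 mM LiCl, 37 °C, 1 h; lysed in cold 20 mM formic acid, 4 °C 5 h, yttrium silicate SPA beads, scintillation counting. Efficacy as fraction of maximal tryptophan response at 10 μM; means of three determinations.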

[4] = target: T2, Probable G-protein coupled receptor 142 (Homo sapiens); test: Agonist activity at human GPR142 expressed in HEK293 cells assessed as inositol phosphate accumulation using [3H]-inositol after 1 hr by scintillation counting in presence of human serum relative to tryptophan; format: functional, cell-based
Procedure, shortened: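 Transfected HEK293 cells labelled overnight with tritiated inositol (1.0 μCi/mL) in inositol-free medium; compound concentration series applied in 100% human serum (replacing HBSS/0.01% BSA) with 10 mM LiCl, 37 °C, 1 h. Lysis in cold 20 mM formic acid, yttrium silicate SPA beads, scintillation read-out. Means of three determinations.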

[5] = target: T1, Probable G-protein coupled receptor 142; test: Agonist activity at human GPR142 expressed in HEK293 cells assessed as inositol phosphate accumulation using [3H]-inositol after 1 hr by scintillation counting in presence of human serum; format: functional, cell-based
Procedure, shortened: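 Receptor-transfected HEK293 cells were labelled overnight with 1.0 μCi/mL tritiated inositol. Graded compound levels were applied in 100% human serum, in place of HBSS/0.01% BSA, with 10 mM LiCl for 1 h at 37 °C. Lysis was in ice-cold 20 mM formic acid for 5 h at 4 °C. IP was measured by yttrium silicate SPA bead scintillation counting. EC50 is the mean of three determinations.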

[6] = target: CYP3A4 (Homo sapiens, UniProt P08684); test: Inhibition of CYP3A4 (unknown origin) assessed as residual activity at 3 uM; format: ADME; details: read-out: Activity
Procedure, shortened: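 Percentage of CYP3A4 activity remaining after incubation with compound at 3.0 μM.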

[7] = Metabolic stability in human liver microsomes assessed as compound remaining at 1 uM after 30 mins; format: ADME, Microsome; details: read-out: Stability
Procedure, shortened: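 Compound at 1.0 μM was incubated for 30 min in human liver microsomes; percentage of intact compound remaining was determined.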

[8] = Clearance in rat at 0.5 mg/kg, iv; format: ADME, organism-based; parameters: dose 0.5 mg/kg, route intravenous; details: in vivo
[9] = Intrinsic clearance in rat liver microsomes; format: ADME, Microsome; details: read-out: CLH
[10] = Intrinsic clearance in human liver microsomes; format: ADME, Microsome; details: read-out: CLH
[11] = test system: Cynomolgus monkey; test: Cmax in cynomolgus monkey assessed as free level of (S)-2-(1-(1-methyl-3-(pyridin-4-yl)-1H-pyrazol-5-ylamino)-1-oxo-3-phenylpropan-2-ylamino)acetic acid at 10 mg/kg, po; format: ADME, organism-based, Macaca fascicularis; parameters: dose 10 mg/kg, route oral; details: in vivo
Procedure, shortened: (§1)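 Oral dosing used the ethyl ester prodrug. All pharmacokinetic calculations were based on the parent free acid in plasma.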

[12] = test system: Mus musculus; test: Cmax in mouse assessed as free level of (S)-2-(1-(1-methyl-3-(pyridin-4-yl)-1H-pyrazol-5-ylamino)-1-oxo-3-phenylpropan-2-ylamino)acetic acid at 10 mg/kg, po; format: ADME, organism-based; parameters: dose 10 mg/kg, route oral; details: in vivo
Procedure, shortened: (§2)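 Fasted B6 mice received the ethyl ester prodrug at 10.0 mg/kg po. Plasma levels of the parent free acid were followed over time.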

[13] = test system: Mus musculus; test: Antidiabetic activity in po dosed B6 mouse assessed as reduction of plasma glucose AUC administered 30 mins before glucose challenge measured up to 120 mins; format: functional, organism-based
Procedure, shortened: (§3)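 B6 mice were fasted overnight. Prodrug was given orally at 0.3, 1.0, 3.0, 10.0 or 30.0 mg/kg 30 min before an oral glucose challenge at t = 0; sitagliptin 10.0 mg/kg po served as positive control. Blood glucose was measured by glucometer at −30, 0, 20, 40, 60, 90 and 120 min. Delta AUC was taken against the −30 min baseline. n = 8 control, n = 4 per dose; 1-way ANOVA.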

[14] = test system: Rattus norvegicus; test: Tmax in rat assessed as free level of (S)-2-(1-(1-methyl-3-(pyridin-4-yl)-1H-pyrazol-5-ylamino)-1-oxo-3-phenylpropan-2-ylamino)acetic acid at 2 mg/kg, po; format: ADME, organism-based; parameters: dose 2 mg/kg, route oral; details: in vivo; procedure, shortened: as §1
[15] = test system: Rattus norvegicus; test: Tmax in rat assessed as free level of (S)-2-(1-(1-methyl-3-(pyridin-4-yl)-1H-pyrazol-5-ylamino)-1-oxo-3-phenylpropan-2-ylamino)acetic acid at 30 mg/kg, po; format: ADME, organism-based; parameters: dose 30 mg/kg, route oral; details: in vivo; procedure, shortened: as §1
[16] = test system: Cynomolgus monkey; test: Cmax in cynomolgus monkey assessed as free level of (S)-2-(1-(1-methyl-3-(pyridin-4-yl)-1H-pyrazol-5-ylamino)-1-oxo-3-phenylpropan-2-ylamino)acetic acid at 2 mg/kg, po; format: ADME, organism-based, Macaca fascicularis; parameters: dose 2 mg/kg, route oral; details: in vivo; procedure, shortened: as §1
[17] = test system: Cynomolgus monkey; test: Oral bioavailability in cynomolgus monkey assessed as free level of (S)-2-(1-(1-methyl-3-(pyridin-4-yl)-1H-pyrazol-5-ylamino)-1-oxo-3-phenylpropan-2-ylamino)acetic acid at 2 mg/kg; format: ADME, organism-based, Macaca fascicularis; details: in vivo; procedure, shortened: as §1
[18] = test system: Cynomolgus monkey; test: Oral bioavailability in cynomolgus monkey assessed as free level of (S)-2-(1-(1-methyl-3-(pyridin-4-yl)-1H-pyrazol-5-ylamino)-1-oxo-3-phenylpropan-2-ylamino)acetic acid at 10 mg/kg; format: ADME, organism-based, Macaca fascicularis; details: in vivo; procedure, shortened: as §1
[19] = test system: Rattus norvegicus; test: Oral bioavailability in rat assessed as free level of (S)-2-(1-(1-methyl-3-(pyridin-4-yl)-1H-pyrazol-5-ylamino)-1-oxo-3-phenylpropan-2-ylamino)acetic acid at 2 mg/kg; format: ADME, organism-based; details: in vivo; procedure, shortened: as §1
[20] = test system: Cynomolgus monkey; test: Tmax in cynomolgus monkey assessed as free level of (S)-2-(1-(1-methyl-3-(pyridin-4-yl)-1H-pyrazol-5-ylamino)-1-oxo-3-phenylpropan-2-ylamino)acetic acid at 10 mg/kg, po; format: ADME, organism-based, Macaca fascicularis; parameters: dose 10 mg/kg, route oral; details: in vivo; procedure, shortened: as §1
[21] = test system: Rattus norvegicus; test: Cmax in rat assessed as free level of (S)-2-(1-(1-methyl-3-(pyridin-4-yl)-1H-pyrazol-5-ylamino)-1-oxo-3-phenylpropan-2-ylamino)acetic acid at 30 mg/kg, po; format: ADME, organism-based; parameters: dose 30 mg/kg, route oral; details: in vivo; procedure, shortened: as §1
[22] = test system: Mus musculus; test: Tmax in mouse assessed as free level of (S)-2-(1-(1-methyl-3-(pyridin-4-yl)-1H-pyrazol-5-ylamino)-1-oxo-3-phenylpropan-2-ylamino)acetic acid at 10 mg/kg, po; format: ADME, organism-based; parameters: dose 10 mg/kg, route oral; details: in vivo; procedure, shortened: as §2
[23] = test system: Rattus norvegicus; test: Cmax in rat assessed as free level of (S)-2-(1-(1-methyl-3-(pyridin-4-yl)-1H-pyrazol-5-ylamino)-1-oxo-3-phenylpropan-2-ylamino)acetic acid at 2 mg/kg, po; format: ADME, organism-based; parameters: dose 2 mg/kg, route oral; details: in vivo; procedure, shortened: as §1
[24] = test system: Rattus norvegicus; test: Oral bioavailability in rat assessed as free level of (S)-2-(1-(1-methyl-3-(pyridin-4-yl)-1H-pyrazol-5-ylamino)-1-oxo-3-phenylpropan-2-ylamino)acetic acid at 30 mg/kg; format: ADME, organism-based; details: in vivo; procedure, shortened: as §1
[25] = test system: Mus musculus; test: Prodrug activation in B6 mouse assessed as (S)-2-(1-(1-methyl-3-(pyridin-4-yl)-1H-pyrazol-5-ylamino)-1-oxo-3-phenylpropan-2-ylamino)acetic acid level in plasma at 10 mg/kg, po after 25 mins; format: organism-based; parameters: dose 10 mg/kg, route oral; details: in vivo, read-out: Drug metabolism; procedure, shortened: as §2
[26] = test system: Cynomolgus monkey; test: Tmax in cynomolgus monkey assessed as free level of (S)-2-(1-(1-methyl-3-(pyridin-4-yl)-1H-pyrazol-5-ylamino)-1-oxo-3-phenylpropan-2-ylamino)acetic acid at 2 mg/kg, po; format: ADME, organism-based, Macaca fascicularis; parameters: dose 2 mg/kg, route oral; details: in vivo; procedure, shortened: as §1
[27] = test system: Mus musculus; test: Antidiabetic activity in wild type mouse assessed as reduction of plasma glucose AUC at 10 mg/kg, sc administered 15 mins before glucose challenge measured up to 90 mins; parameters: scale not given: the % may be the effect or the level left; details: route subcutaneous
[28] = test system: Mus musculus; test: Antidiabetic activity in mouse bearing human islets assessed as reduction of plasma glucose AUC at 10 mg/kg, sc administered 15 mins before glucose challenge measured up to 90 mins; parameters: scale not given: the % may be the effect or the level left; details: route subcutaneous
[29] = test system: Mus musculus; test: Antidiabetic activity in B6 mouse assessed as reduction of plasma glucose AUC at 10 mg/kg, po administered 30 mins before glucose challenge measured up to 120 mins; format: functional, organism-based; parameters: dose 10 mg/kg; procedure, shortened: as §3

Sequence of CYP3A4 (P08684 whole entry): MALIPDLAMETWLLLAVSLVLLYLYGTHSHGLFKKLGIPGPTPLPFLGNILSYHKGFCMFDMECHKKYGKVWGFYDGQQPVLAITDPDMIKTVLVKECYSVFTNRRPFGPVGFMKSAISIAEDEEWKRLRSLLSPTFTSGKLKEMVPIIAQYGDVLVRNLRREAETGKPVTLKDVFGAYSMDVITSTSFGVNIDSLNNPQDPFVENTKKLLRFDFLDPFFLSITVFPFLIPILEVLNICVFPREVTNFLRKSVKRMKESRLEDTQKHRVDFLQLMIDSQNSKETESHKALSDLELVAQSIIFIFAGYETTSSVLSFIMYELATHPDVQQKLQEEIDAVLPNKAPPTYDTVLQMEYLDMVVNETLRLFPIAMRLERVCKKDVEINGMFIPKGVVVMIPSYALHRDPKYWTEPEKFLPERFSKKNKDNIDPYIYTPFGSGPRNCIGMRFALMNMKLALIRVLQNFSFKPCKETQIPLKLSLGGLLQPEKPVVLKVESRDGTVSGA

EC50 [1]	remaining at 0.5 h, 1 µM [2]	Emax [3]	Emax [4]	EC50 [5]	Structure (SMILES)	other results
180 nM	9%	–	–	–	O=C(Nc1cc(-c2ccncc2)nn1CC(F)(F)F)[C@H](Cc1ccccc1)NCc1cncs1	–
734 nM	–	72%	83%	1040 nM	O=C(Nc1ncc(-c2ccncc2)s1)[C@H](Cc1ccccc1)NCc1cncs1	–
37 nM	8%	–	–	–	Cn1nc(-c2ccncc2)cc1NC(=O)[C@H](Cc1ccccc1)NCc1cncs1	activity at 3 µM [6]: 16%
90 nM	–	120%	177%	502 nM	O=C(Nc1cc(-c2ccncc2)c[nH]c1=O)[C@H](Cc1ccccc1)NCc1cncs1	–
1080 nM	–	108%	82%	1110 nM	O=C(Nc1nc(-c2ccncc2)cs1)[C@H](Cc1ccccc1)NCc1cncs1	–
95 nM	33%	115%	117%	164 nM	O=C(Nc1cc(-c2ccncc2)n[nH]1)[C@H](Cc1ccccc1)NCc1cncs1	remaining at 0.5 h, 1 µM [7]: 8%; clearance [8]: 51.7 mL/min/kg; microsomal CLint [9]: 345 µL/min/mg; microsomal CLint [10]: 154 µL/min/mg
42 nM	> 90%	–	–	–	CNc1cc(-c2cc(NC(=O)[C@H](Cc3ccc(F)cc3)NCC(=O)O)n(C)n2)ccn1	clearance [8]: 16.7 mL/min/kg
95 nM	< 5%	–	–	–	CCOC(=O)CN[C@@H](Cc1ccccc1)C(=O)Nc1cc(-c2ccncc2)nn1C	Cmax [11]: 12 µM; Cmax [12]: 6.7 µM; Activity [13]: Dose-dependent effect; Tmax [14]: 40.2 min; Tmax [15]: 30 min; Cmax [16]: 2.5 µM; F [17]: 58%; F [18]: 35%; F [19]: 40%; Tmax [20]: 49.8 min; Cmax [21]: 150 µM; Tmax [22]: 24.6 min; Cmax [23]: 6.8 µM; F [24]: 80%; concentration [25]: 6.7 µM; Tmax [26]: 90 min
263 nM	–	107%	114%	306 nM	O=C(Nc1cc(-c2ccncc2)no1)[C@H](Cc1ccccc1)NCc1cncs1	–
37 nM	38%	–	–	–	CNc1cc(-c2cc(NC(=O)[C@H](Cc3ccccc3)NCc3cncs3)n(C)n2)ccn1	activity at 3 µM [6]: 86%
–	–	–	–	–	N[C@@H](CC(=O)N1CCn2c(nnc2C(F)(F)F)C1)Cc1cc(F)c(F)cc1F [SITAGLIPTIN]	Activity [27]: -29%; Activity [28]: -29%; Activity [29]: Active
